Consider one compound from ChEMBL document CHEMBL4376807, “Hydroxamic Acid Derivatives of β-Carboline/Hydroxycinnamic Acid Hybrids Inducing Apoptosis and Autophagy through the PI3K/Akt/mTOR Pathways” (J Nat Prod, 2019).

Series [1] concerns Bel-7402. The experiment in a line: Induction of autophagy in human Bel7402 cells assessed as upregulation of Beclin1 level at 1 to 5 uM after 24 to 72 hrs by Western blot analysis. In kind it is functional, cell-based. In a few lines: (§1)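 Bel7402 cells (1.5 × 10^5/mL) exposed to compound at indicated doses, or vehicle, for 24 or 72 h. Lysates (0.05 mg/lane) separated on 12% SDS-PAGE, blotted to nitrocellulose, blocked in 5% milk. Probed with anti-LC3, anti-p62 and anti-beclin-1, HRP secondary, chemiluminescent detection. Levels quantified relative to β-actin; three separate assays, mean ± SD.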

The target in series [2] is Histone deacetylase (Homo sapiens) (UniProt Q13547+O15379+Q9UBN7+Q92769+Q9UQL6+Q8WUI4+Q9BY41+Q96DB2+P56524+Q9UKV0+Q969S8). The experiment in a line: Inhibition of HDAC in human Bel7402 cells assessed as increase in acetylated alpha-tubulin expression incubated for 72 hrs by Western blot analysis. In kind it is cell-based. Put shortly: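 Bel7402 cells exposed to vehicle or compound (1.0 and 3.0 μM) for 72 h, with SAHA 5.0 μM as reference. Lysates (0.05 mg/lane) run on 12% SDS-PAGE and transferred to nitrocellulose. Probed with anti-acetyl-H3 and anti-acetyl-α-tubulin, HRP secondary, chemiluminescence. Quantified from three separate assays, mean ± SD.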
A general note: In western blotting, separated proteins are transferred to a membrane and probed.

In series [3] the test system is Bel-7402. Briefly: Antiproliferative activity against human Bel7402 cells at 0.2 to 5 uM after 72 hrs by MTT assay. The series is classed as functional, cell-based. In a few lines: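 Cells grown in DMEM with 10% heat-inactivated FBS, penicillin/streptomycin, 37 °C, 5% CO2. Seeded at 10^4 cells/mL overnight, then exposed to a range of compound concentrations for 72 h; 0.1% DMSO negative control. MTT (5 mg/mL stock) added, absorbance read at 570 nm; percent inhibition from three independent experiments, mean ± SD.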
(Tetrazolium assays rely on reduction of a dye to a coloured formazan, in cell work by metabolically active cells.)

The subject of series [4] is Bel-7402. The experiment in a line: Induction of apoptosis in human Bel7402 cells assessed as increase in cleaved PARP level at 5 uM after 72 hrs by Western blot analysis. The series is classed as functional, cell-based. Put shortly:
(§2)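 Subconfluent Bel7402 cells (1.5 × 10^5/mL) exposed to vehicle or compound for 72 h, then lysed. Lysates (0.05 mg/lane) run on 12% SDS-PAGE, transferred to nitrocellulose, blocked in 5% nonfat milk. Probed for Bax, Bcl-2, cleaved caspase-3 and cleaved PARP, with HRP secondary and chemiluminescence. Levels normalized to β-actin; three separate assays, mean ± SD.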

For series [5], the system named is Bel-7402. The experiment in a line: Induction of autophagy in human Bel7402 cells assessed as downregulation of p62 level at 1 to 5 uM after 24 to 72 hrs by Western blot analysis. In kind it is functional, cell-based. Put shortly:
as §1

Series [6] relates to Bel-7402. The experiment in a line: Induction of autophagy in human Bel7402 cells assessed as downregulation of LC3-I level at 1 to 5 uM after 24 to 72 hrs by Western blot analysis. In kind it is functional, cell-based. In a few lines:
as §1

Series [7] has as its system Bel-7402. The experiment in a line: Induction of apoptosis in human Bel7402 cells assessed as increase in Bax expression after 72 hrs by Western blot analysis. The series is classed as functional, cell-based. In a few lines:
as §2

Series [8] concerns Bel-7402. Briefly: Antiproliferative activity against human Bel7402 cells after 72 hrs by MTT assay. The settings on record: Bel-7402, 72 h. The series is classed as functional, cell-based.
For a further series, the target named is Histone deacetylase 1 (Homo sapiens, UniProt Q13547). Briefly: Inhibition of HDAC1 (unknown origin) using Boc-Lys (Ac)-AMC as substrate incubated for 60 mins by fluorimetric assay.
Chain of Histone deacetylase 1 (Q13547 whole entry): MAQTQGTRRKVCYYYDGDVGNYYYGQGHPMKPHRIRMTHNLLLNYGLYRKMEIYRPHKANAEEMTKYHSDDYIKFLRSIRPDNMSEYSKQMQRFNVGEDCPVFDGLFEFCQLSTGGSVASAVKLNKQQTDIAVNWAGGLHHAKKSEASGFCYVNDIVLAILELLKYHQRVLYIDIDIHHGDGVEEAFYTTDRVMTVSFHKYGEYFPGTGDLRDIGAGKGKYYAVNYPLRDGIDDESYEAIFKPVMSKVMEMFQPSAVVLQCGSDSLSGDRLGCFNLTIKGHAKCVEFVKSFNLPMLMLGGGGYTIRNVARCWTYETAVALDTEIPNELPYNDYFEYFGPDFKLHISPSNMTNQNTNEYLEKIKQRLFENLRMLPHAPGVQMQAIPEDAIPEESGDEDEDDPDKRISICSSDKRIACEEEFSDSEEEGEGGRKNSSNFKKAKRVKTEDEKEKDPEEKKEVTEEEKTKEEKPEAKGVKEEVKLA
A short description of series [9]: Inhibition of PI3K/AKT/mTOR signaling in human Bel7402 cells assessed as reduction in AKT phosphorylation after 24 to 72 hrs by Western blot analysis. The series is classed as cell-based. Put shortly: (§3)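 Bel7402 cells (1.5 × 10^5/mL) exposed to compound at 1.0 and 2.5 μM for 24 or 72 h. Lysates (0.05 mg/lane) separated on 12% SDS-PAGE and blotted to nitrocellulose. Probed for total Akt, phospho-Akt (Ser473), total mTOR and phospho-mTOR, HRP secondary, chemiluminescent detection. Quantified from three separate assays, mean ± SD.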

Series [10] deals with T1, Protein deacetylase HDAC6 (Homo sapiens, UniProt Q9UBN7).
T1 sequence (Q9UBN7 whole entry): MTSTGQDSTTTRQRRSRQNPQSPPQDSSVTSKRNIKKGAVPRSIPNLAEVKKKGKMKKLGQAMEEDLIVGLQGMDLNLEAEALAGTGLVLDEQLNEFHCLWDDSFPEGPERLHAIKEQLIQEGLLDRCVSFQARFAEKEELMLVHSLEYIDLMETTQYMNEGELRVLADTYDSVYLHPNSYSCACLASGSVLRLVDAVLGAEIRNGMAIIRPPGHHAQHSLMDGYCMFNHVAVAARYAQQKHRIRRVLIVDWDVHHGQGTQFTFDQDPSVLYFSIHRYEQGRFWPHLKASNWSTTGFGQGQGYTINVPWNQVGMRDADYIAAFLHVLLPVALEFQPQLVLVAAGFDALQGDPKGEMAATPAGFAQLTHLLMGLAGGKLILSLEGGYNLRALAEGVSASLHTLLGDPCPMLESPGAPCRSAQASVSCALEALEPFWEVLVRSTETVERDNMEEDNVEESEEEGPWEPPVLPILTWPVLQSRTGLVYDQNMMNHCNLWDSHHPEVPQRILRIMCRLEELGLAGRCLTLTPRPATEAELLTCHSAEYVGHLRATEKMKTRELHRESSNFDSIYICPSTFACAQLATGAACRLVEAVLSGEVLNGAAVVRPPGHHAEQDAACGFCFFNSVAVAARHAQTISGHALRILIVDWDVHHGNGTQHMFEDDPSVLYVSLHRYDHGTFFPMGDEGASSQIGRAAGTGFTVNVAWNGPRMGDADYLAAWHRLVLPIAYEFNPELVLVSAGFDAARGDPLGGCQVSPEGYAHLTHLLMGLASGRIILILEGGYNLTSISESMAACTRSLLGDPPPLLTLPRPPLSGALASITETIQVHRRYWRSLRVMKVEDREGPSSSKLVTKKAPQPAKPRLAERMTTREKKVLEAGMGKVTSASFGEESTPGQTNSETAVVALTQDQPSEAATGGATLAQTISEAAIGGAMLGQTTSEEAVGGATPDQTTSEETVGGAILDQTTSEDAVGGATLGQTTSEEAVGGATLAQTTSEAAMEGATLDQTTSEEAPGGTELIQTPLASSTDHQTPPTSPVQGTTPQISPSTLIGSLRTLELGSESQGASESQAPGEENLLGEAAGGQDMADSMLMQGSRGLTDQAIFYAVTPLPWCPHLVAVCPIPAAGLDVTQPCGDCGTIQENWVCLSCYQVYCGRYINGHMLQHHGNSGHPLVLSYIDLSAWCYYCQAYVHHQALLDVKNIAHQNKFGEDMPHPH
Briefly: Inhibition of human HDAC6 using Boc-Lys (Ac)-AMC as substrate incubated for 60 mins by fluorimetric assay.

The test system of series [11] is Bel-7402. Briefly: Effect on mTOR expression in human Bel7402 cells at 1 to 2.5 uM after 24 to 72 hrs by Western blot analysis. The series is classed as ADME, cell-based. The conditions noted are these: bel-7402, 2.5 µM. In a few lines:
as §3

The next series has as its system HepG2. Briefly: Antiproliferative activity against human HepG2 cells after 72 hrs by MTT assay. The series is classed as functional, cell-based. The settings on record: HepG2, 72 h.
For a further series, the target named is Histone deacetylase 3 (Homo sapiens, UniProt O15379). The experiment in a line: Inhibition of human HDAC3 using Boc-Lys (Ac)-AMC as substrate incubated for 60 mins by fluorimetric assay.
Chain of Histone deacetylase 3 (O15379 whole entry): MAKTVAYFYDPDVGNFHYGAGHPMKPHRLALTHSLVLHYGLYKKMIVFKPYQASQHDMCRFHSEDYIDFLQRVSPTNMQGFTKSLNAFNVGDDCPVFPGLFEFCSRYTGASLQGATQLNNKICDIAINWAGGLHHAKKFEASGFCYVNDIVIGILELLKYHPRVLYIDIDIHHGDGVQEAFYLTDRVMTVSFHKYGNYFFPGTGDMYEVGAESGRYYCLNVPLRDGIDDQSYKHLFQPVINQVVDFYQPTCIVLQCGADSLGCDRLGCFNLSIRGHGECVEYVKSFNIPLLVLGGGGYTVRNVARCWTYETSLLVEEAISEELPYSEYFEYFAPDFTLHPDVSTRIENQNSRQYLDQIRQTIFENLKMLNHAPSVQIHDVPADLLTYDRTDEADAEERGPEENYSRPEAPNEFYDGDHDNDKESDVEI

The source made the active and inactive calls. The rule behind the calls is not given here.

Usually IC50 stands for the midpoint of a concentration-inhibition curve.

For the compound `COc1ccc(-c2nc(NCCCOc3ccc(/C=C/C(=O)NO)cc3OC)cc3c2[nH]c2ccccc23)cc1`, the result in the series on Bel-7402 [1], with Bel-7402 [3], in the series on Bel-7402 [4], in the series on Bel-7402 [5] and with Bel-7402 [6] was Active. The inhibition entry in series [2] and in [9] was “Dose-dependent effect” in each case. For the same compound, the Activity entry with Bel-7402 [7] is “Dose-dependent effect”; in the series on Bel-7402 [11] it was “Non-Toxic”. The IC50 in the series on Bel-7402 [8] is 1 µM; against Histone deacetylase 1 it was 0.027 µM; in series [10], 0.013 µM; in the series on HepG2 it was 1.4 µM; on Histone deacetylase 3, 0.148 µM.
